pKi: −log10 of the molar value. Some results are limits rather than exact numbers.

System in one data set: not listed separately
Briefly: Partition coefficient, log P at pH 7.4. As to conditions: octanol/water. It counts as physicochemical.
Take `CNc1ccc(/C=C/c2ccc(OCC(CO)C[18F])cc2)cc1` (centres undefined): the logD (commonly the decadic logarithm of the distribution of all forms, ionised or not, between an organic phase and buffer at a given pH) stood at 2.95.

For another data set, the target named is Amyloid-beta precursor protein (Homo sapiens, UniProt P05067). Briefly: Binding affinity to Beta amyloid aggregates in Alzheimer's disease patient brain by competitive binding assay.
Sequence of Amyloid-beta precursor protein (P05067 whole entry): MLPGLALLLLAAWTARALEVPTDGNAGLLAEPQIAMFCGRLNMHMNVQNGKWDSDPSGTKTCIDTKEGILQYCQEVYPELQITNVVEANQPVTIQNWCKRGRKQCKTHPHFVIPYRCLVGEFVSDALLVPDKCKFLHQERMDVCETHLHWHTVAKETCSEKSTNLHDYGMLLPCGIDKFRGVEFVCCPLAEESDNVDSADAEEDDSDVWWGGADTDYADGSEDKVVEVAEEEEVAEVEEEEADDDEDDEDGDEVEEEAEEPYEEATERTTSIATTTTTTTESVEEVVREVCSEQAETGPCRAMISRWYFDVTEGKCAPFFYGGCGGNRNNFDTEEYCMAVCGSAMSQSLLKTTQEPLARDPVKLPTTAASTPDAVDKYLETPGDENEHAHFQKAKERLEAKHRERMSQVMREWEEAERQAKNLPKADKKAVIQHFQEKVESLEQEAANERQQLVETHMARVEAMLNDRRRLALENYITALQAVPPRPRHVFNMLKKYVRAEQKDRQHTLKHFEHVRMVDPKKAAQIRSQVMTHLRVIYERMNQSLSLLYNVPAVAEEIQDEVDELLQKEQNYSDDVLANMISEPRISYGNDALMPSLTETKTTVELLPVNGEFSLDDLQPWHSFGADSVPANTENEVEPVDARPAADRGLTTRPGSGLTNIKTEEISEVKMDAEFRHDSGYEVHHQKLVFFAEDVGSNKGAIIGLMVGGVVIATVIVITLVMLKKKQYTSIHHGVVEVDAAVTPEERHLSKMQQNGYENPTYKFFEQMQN
Settings: not given
In short, it runs like this:
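Competition binding against ¹⁸F-AV-45 (0.04–0.06 nM, diluted in PBS) in postmortem AD brain homogenate (20–25 µg per assay). Competitors were serially diluted 10⁻⁵–10⁻¹⁰ M in PBS with 0.1% bovine serum albumin, in a final volume of 0.5 mL. Inhibition constant (Ki) derived from displacement.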
Consider `CC(=C(C#N)C#N)c1ccc2cc(N(C)CCF)ccc2c1`, for which the pKi (as a rule, −log10 of the Ki, conventionally taken in molar units) is 6.76. Still for that read-out and setting: the same measure for `CNc1ccc(/C=C/c2ccc(OCC(CO)CF)cc2)cc1` (centres undefined): 8.30; for `COc1ccc(/C=C/c2cccc(I)c2)cc1`: 7.66. On the same count and under the same terms, in the case of `CN(C)c1ccc(/C=C/c2ccccc2I)cc1` it was 8.11; in that of `CN(C)c1ccc(/C=C/c2nc3ccccc3s2)cc1`, 8.64. On the same count and under the same terms, the same measure for `CNc1ccc(/C=C/c2ccc(OCCOCCOCCOCCOCCOCCOCCOCCOCCOCCF)cc2)cc1`: 7.91; for `CNc1ccc(/C=C/c2ccc(OCCOCCOCCOCCOCCOCCOCCOCCF)cc2)cc1`: 8.05. Consider `CNc1ccc(/C=C/c2ccc(OCCOCCOCCOCCOCCOCCOCCF)cc2)cc1`, for which the pKi was 8.09. `Oc1ccc(/C=C/c2cccc(I)c2)cc1` had a pKi of 7.49. The same measure, in the same setting: the same measure for `CN(C)c1ccc(/C=C/c2cccc(I)c2)cc1`: 8.35; for `CNc1ccc(-c2nc3ccc(O)cc3s2)cn1`: 8.77; for `CN(C)c1ccc(/C=C/c2ccc(I)cc2)cc1`: 8.70. Still for that read-out and setting: in the case of `CNc1ccc(/C=C/c2ccc(OCCOCCOCCOCCOCCOCCF)cc2)cc1` it was 8.12; in that of `CNc1ccc(/C=C/c2ccc(OCCOCCOCCOCCOCCOCCOCCOCCOCCF)cc2)cc1`, 7.73. On the same count and under the same terms, in the case of `CN(C)c1ccc(/C=C/c2ccc(F)cc2)cc1` it was 7.66; in that of `O=C(O)c1cc(/N=N/c2ccc(-c3ccc(/N=N/c4ccc(O)c(C(=O)O)c4)cc3)cc2)ccc1O` [CHRYSAMINE G], below 6.00. In turn, `CNc1ccc(/C=C/c2ccc(OCCOCCOCC[18F])nc2)cc1` [FLORBETAPIR F 18] had a pKi of 8.54. `CNc1ccc(-c2nc3ccc(O)cc3s2)cc1F` [FLUTEMETAMOL]: the pKi is 9.13.

(Values after ChEMBL document CHEMBL1156120, “18F stilbenes and styrylpyridines for PET imaging of A beta plaques in Alzheimer's disease: a miniperspective” (J Med Chem, 2010).)
